Tests used:
Rattus norvegicus [1] = assay: Potential antipsychotic activity was assessed by measuring the ability to block the conditioned avoidance response(CAR) in rats on oral administration; indicates insignificant activity; format: functional
D(2) dopamine receptor [2] = biological target: T1, D(2) dopamine receptor (Rattus norvegicus, UniProt P61169); assay: In vitro Dopamine receptor D2 affinity by using [3H]spiperone as the radioligand in rat limbic system at 1 uM concentration of compound; value may range from 72 to 141; format: tissue-based
D(2) dopamine receptor [3] = biological target: T1, D(2) dopamine receptor; assay: In vitro Dopamine receptor D2 affinity by using [3H]spiperone as the radioligand in rat limbic system at 1 uM concentration of compound; value may range from 20 to 130; format: tissue-based
D(2) dopamine receptor [4] = biological target: T1, D(2) dopamine receptor; assay: In vitro Dopamine receptor D2 affinity by using [3H]spiperone as the radioligand in rat limbic system at 1 uM concentration of compound; value may range from 238 to 401; format: tissue-based
Rattus norvegicus [5] = assay: Potential antipsychotic activity was assessed by measuring the ability to block the conditioned avoidance response(CAR) in rats on oral administration; value may range from 30 to 62; format: functional
Outline: (§1)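 Each session had 60 trials, with a control session before every drug run. Trials with no avoidance response (avoidance block) were summed over rats at each dose and expressed as a percentage of total trials. Control avoidance was set at 100%. The dose giving 50% block (AB50) was fitted by least squares.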

[6] = biological target: T2, Serotonin 2 (5-HT2) receptor (Rattus norvegicus, UniProt P30994+P08909+P14842); assay: In vitro 5-hydroxytryptamine 2 receptor affinity by using [3H]spiperone as the radioligand in rat cortical tissue.
Rattus norvegicus [7] = assay: Potential antipsychotic activity was assessed by measuring the ability to block the conditioned avoidance response(CAR) in rats on oral administration.; format: functional
Mus musculus [8] = assay: Ability to inhibit apomorphine (APO) induced climbing behavior in mice by intraperitoneal administration of compound.; value may range from 1 to 23; format: functional; conditions: ip
Mus musculus [9] = assay: Ability to inhibit apomorphine (APO) induced stereotyped behavior in mice by intraperitoneal administration of compound; value may range from 22 to 31; format: functional; conditions: ip
Rattus norvegicus [10] = assay: Potential antipsychotic activity was assessed by measuring the ability to block the conditioned avoidance response(CAR) in rats on oral administration; format: functional
Rattus norvegicus [11] = assay: Potential antipsychotic activity was assessed by measuring the ability to block the conditioned avoidance response(CAR) in rats on oral administration; insigniificant activity, ip in shelf jump tset; format: functional
[12] = biological target: D(2) dopamine receptor (Rattus norvegicus) (UniProt P61169); assay: In vitro Dopamine receptor D2 affinity by using [3H]spiperone as the radioligand in rat limbic system at 1 uM concentration of compound at 1 uM; format: tissue-based
D(2) dopamine receptor [13] = biological target: T1, D(2) dopamine receptor; assay: (§2) In vitro Dopamine receptor D2 affinity by using [3H]spiperone as the radioligand in rat limbic system at 1 uM concentration of compound; format: tissue-based
Rattus norvegicus [14] = assay: Potential antipsychotic activity was assessed by measuring the ability to block the conditioned avoidance response(CAR) in rats on oral administration; value may range from 6 to 63; format: functional; outline: as §1
[15] = biological target: T2, Serotonin 2 (5-HT2) receptor; assay: In vitro 5-hydroxytryptamine 2 receptor affinity by using [3H]spiperone as the radioligand in rat cortical tissue; value may range from 23 to 187
[16] = biological target: T2, Serotonin 2 (5-HT2) receptor; assay: In vitro 5-hydroxytryptamine 2 receptor affinity by using [3H]spiperone as the radioligand in rat cortical tissue; value may range from 29 to 132
D(2) dopamine receptor [17] = biological target: T1, D(2) dopamine receptor; assay: In vitro Dopamine receptor D2 affinity by using [3H]spiperone as the radioligand in rat limbic system at 1 uM concentration of compound; value may range from 39 to 78; format: tissue-based
D(2) dopamine receptor [18] = biological target: T1, D(2) dopamine receptor; assay: In vitro Dopamine receptor D2 affinity by using [3H]spiperone as the radioligand in rat limbic system at 1 uM concentration of compound; value may range from 14 to 22; format: tissue-based
[19] = biological target: T2, Serotonin 2 (5-HT2) receptor; assay: In vitro 5-hydroxytryptamine 2 receptor affinity by using [3H]spiperone as the radioligand in rat cortical tissue; value may range from 136 to 220
Rattus norvegicus [20] = assay: Potential antipsychotic activity was assessed by measuring the ability to block the conditioned avoidance response(CAR) in rats on oral administration; value may range from 8 to 35; format: functional; outline: as §1
[21] = biological target: T2, Serotonin 2 (5-HT2) receptor; assay: In vitro 5-hydroxytryptamine 2 receptor affinity by using [3H]spiperone as the radioligand in rat cortical tissue; value may range from 6 to 75
D(2) dopamine receptor [22] = biological target: T1, D(2) dopamine receptor; assay: In vitro Dopamine receptor D2 affinity by using [3H]spiperone as the radioligand in rat limbic system at 1 uM concentration of compound; value may range from 3 to 10; format: tissue-based
D(2) dopamine receptor [23] = biological target: T1, D(2) dopamine receptor; assay: In vitro Dopamine receptor D2 affinity by using [3H]spiperone as the radioligand in rat limbic system at 1 uM concentration of compound; value may range from 1 to 2; format: tissue-based
[24] = biological target: D(2) dopamine receptor (Rattus norvegicus) (UniProt P61169); assay: In vitro Dopamine receptor D2 affinity by using [3H]spiperone as the radioligand in rat limbic system at 1 uM; format: tissue-based
Rattus norvegicus [25] = assay: Potential antipsychotic activity was assessed by measuring the ability to block the conditioned avoidance response(CAR) in rats on oral administration; value may range from 26 to 51; format: functional; outline: as §1
[26] = biological target: T2, Serotonin 2 (5-HT2) receptor; assay: In vitro 5-hydroxytryptamine 2 receptor affinity by using [3H]spiperone as the radioligand in rat cortical tissue; value may range from 197 to 341
Rattus norvegicus [27] = assay: Potential antipsychotic activity was assessed by measuring the ability to block the conditioned avoidance response(CAR) in rats on oral administration; value may range from 10 to 34; format: functional; outline: as §1
[28] = biological target: T2, Serotonin 2 (5-HT2) receptor; assay: In vitro 5-hydroxytryptamine 2 receptor affinity by using [3H]spiperone as the radioligand in rat cortical tissue.; value may range from 140 to 980
[29] = biological target: T2, Serotonin 2 (5-HT2) receptor; assay: In vitro 5-hydroxytryptamine 2 receptor affinity by using [3H]spiperone as the radioligand in rat cortical tissue; value may range from 2.4 to 5.3
Rattus norvegicus [30] = assay: Potential antipsychotic activity was assessed by measuring the ability to block the conditioned avoidance response(CAR) in rats on oral administration; value may range from 4 to 10; format: functional; outline: as §1
D(2) dopamine receptor [31] = biological target: T1, D(2) dopamine receptor; assay: In vitro Dopamine receptor D2 affinity by using [3H]spiperone as the radioligand in rat limbic system at 1 uM concentration of compound; value may range from 0.7 to 1.5; format: tissue-based
D(2) dopamine receptor [32] = biological target: T1, D(2) dopamine receptor; assay: In vitro Dopamine receptor D2 affinity by using [3H]spiperone as the radioligand in rat limbic system at 1 uM concentration of compound; value may range from […]; format: tissue-based
[33] = biological target: T2, Serotonin 2 (5-HT2) receptor; assay: In vitro 5-hydroxytryptamine 2 receptor affinity by using [3H]-Spiperone as the radioligand in rat cortical tissue; value may range from 12 to 66
[34] = biological target: T2, Serotonin 2 (5-HT2) receptor; assay: In vitro 5-hydroxytryptamine 2 receptor affinity by using [3H]spiperone as the radioligand in rat cortical tissue; value may range from 165 to 263
Rattus norvegicus [35] = assay: Potential antipsychotic activity was assessed by measuring the ability to block the conditioned avoidance response(CAR) in rats on oral administration; value may range from 11 to 81; format: functional; outline: as §1
Mus musculus [36] = assay: Ability to inhibit apomorphine (APO) induced stereotyped behavior in mice by intraperitoneal administration of compound; value may range from 7 to 18; format: functional; conditions: ip
Outline: (§3)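 Male CF-1 mice (20–25 g), acclimated at least 3 days, were given compound ip in 0.25% Tween 80 at 1, 10, 30 and 60 mg/kg (six mice per dose), alongside a concurrent vehicle group. Apomorphine 1 mg/kg sc was given 30 min later. Scoring at 5 min: stereotypy (sniffing-licking-gnawing) 0/1; climbing 0–2.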

D(2) dopamine receptor [37] = biological target: T1, D(2) dopamine receptor; assay: In vitro Dopamine receptor D2 affinity by using [3H]spiperone as the radioligand in rat limbic system at 1 uM concentration of compound; value may range from 84 to 130; format: tissue-based
Rattus norvegicus [38] = assay: Potential antipsychotic activity was assessed by measuring the ability to block the conditioned avoidance response(CAR) in rats on oral administration; value may range from 10 to 31; format: functional; outline: as §1
Mus musculus [39] = assay: Ability to inhibit apomorphine (APO) induced climbing behavior in mice by intraperitoneal administration of compound; value may range from 1 to 13; format: functional; conditions: ip; outline: as §3
[40] = biological target: T2, Serotonin 2 (5-HT2) receptor; assay: In vitro 5-hydroxytryptamine 2 receptor affinity by using [3H]spiperone as the radioligand in rat cortical tissue.; value may range from 76 to 299
D(2) dopamine receptor [41] = biological target: T1, D(2) dopamine receptor; assay: In vitro Dopamine receptor D2 affinity by using [3H]-Spiperone as the radioligand in rat limbic system at 1 uM concentration of compound; value may range from 4 to 15; format: tissue-based
Mus musculus [42] = species on record: Mus musculus; assay: animal or person; conditions: ip
Mus musculus [43] = species on record: Mus musculus; assay: animal or person; conditions: ip; remark: listed apart in the source
[44] = biological target: D(2) dopamine receptor (Rattus norvegicus) (UniProt P61169); assay: as §2; format: tissue-based

Sequence of D(2) dopamine receptor (Rattus norvegicus) (P61169 whole entry): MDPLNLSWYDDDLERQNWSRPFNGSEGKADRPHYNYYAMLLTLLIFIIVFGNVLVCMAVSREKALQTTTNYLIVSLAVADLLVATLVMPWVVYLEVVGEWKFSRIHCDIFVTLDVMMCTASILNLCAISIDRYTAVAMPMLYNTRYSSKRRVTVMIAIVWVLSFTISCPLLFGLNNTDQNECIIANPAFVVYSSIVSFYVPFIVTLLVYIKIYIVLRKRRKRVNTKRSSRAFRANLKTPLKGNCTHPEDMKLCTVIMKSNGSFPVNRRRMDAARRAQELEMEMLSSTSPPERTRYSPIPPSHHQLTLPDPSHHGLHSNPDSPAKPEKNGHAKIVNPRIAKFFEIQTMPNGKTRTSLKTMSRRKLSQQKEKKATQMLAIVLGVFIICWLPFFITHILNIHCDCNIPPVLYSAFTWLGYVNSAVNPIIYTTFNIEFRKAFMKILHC
T1 sequence (P61169 whole entry): as above

Cl.Clc1ccc2[nH]c3c(c2c1)CN(CCc1ccccn1)CC3
AB50 (Rattus norvegicus [1]): >40 mg/kg
Ki (D(2) dopamine receptor [2]): 103 nM

c1cnc(N2CCN(CCCN3CCc4[nH]c5ccccc5c4C3)CC2)nc1
Ki (D(2) dopamine receptor [3]): 60 nM

c1ccc2nc(CCN3CCc4[nH]c5ccccc5c4C3)ccc2c1
Ki (D(2) dopamine receptor [4]): 331 nM

C[C@@H]1CN(CCCn2c3ccccc3c3ccccc32)C[C@H](C)N1 [RIMCAZOLE]
AB50 (Rattus norvegicus [5]): 39 mg/kg
IC50 [6]: > 0.00005 M

Cl.Clc1ccc2[nH]c3c(c2c1)CN(CCc1ccc2ccccc2n1)CC3
AB50 (Rattus norvegicus [7]): >40 mg/kg

CN1CCN(C2=Nc3cc(Cl)ccc3Nc3ccccc32)CC1 [CLOZAPINE]
ED50 (Mus musculus [8]): 5 mg/kg
ED50 (Mus musculus [9]): 26 mg/kg
AB50 (Rattus norvegicus [10]): 11 mg/kg

CC1CN(CCCN2CCc3[nH]c4ccc(Cl)cc4c3C2)CC(C)N1.Cl (configuration not stated)
AB50 (Rattus norvegicus [11]): >40 mg/kg

Cl.c1ccc2c3c([nH]c2c1)CCN(CCCCc1ccncc1)C3
inhibition [12]: 41%
AB50 (Rattus norvegicus [7]): >20 mg/kg

Cl.Fc1ccc2[nH]c3c(c2c1)CN(CCc1cnccn1)CC3
AB50 (Rattus norvegicus [7]): >40 mg/kg
Ki (D(2) dopamine receptor [13]): 63 nM

Cl.Fc1ccc(-n2c3c(c4cc(F)ccc42)CN(CCc2ccncc2)CC3)cc1
AB50 (Rattus norvegicus [14]): 16 mg/kg
Ki [15]: 55 nM

Cl.Clc1ccc2[nH]c3c(c2c1)CN(CCCCc1ccncc1)CC3
Ki [16]: 60 nM
AB50 (Rattus norvegicus [10]): 36 mg/kg

Cl.Clc1ccc2[nH]c3c(c2c1)CN(CCCN1CCN(c2ncccn2)CC1)CC3
Ki (D(2) dopamine receptor [17]): 55 nM
AB50 (Rattus norvegicus [7]): >40 mg/kg

Fc1ccc(C(CCCN2CCc3[nH]c4ccc(F)cc4c3C2)c2ccc(F)cc2)cc1
Ki (D(2) dopamine receptor [18]): 18 nM

Cl.Fc1ccc2[nH]c3c(c2c1)CN(CCc1ccccn1)CC3
Ki [19]: 173 nM
AB50 (Rattus norvegicus [10]): 38 mg/kg

Cl.Fc1ccc(-n2c3c(c4cc(F)ccc42)CN(CCc2cnccn2)CC3)cc1
AB50 (Rattus norvegicus [20]): 16 mg/kg
Ki [21]: 23 nM
Ki (D(2) dopamine receptor [22]): 5 nM

Fc1ccc(-n2c3c(c4cc(F)ccc42)CN(CCCCc2ccnc4ccccc24)CC3)cc1
Ki (D(2) dopamine receptor [23]): 1 nM

Cl.c1cncc(CCCN2CCc3[nH]c4ccccc4c3C2)c1
inhibition [24]: 43%
AB50 (Rattus norvegicus [25]): 33 mg/kg
Ki [26]: 252 nM

Cl.Fc1ccc2[nH]c3c(c2c1)CN(CCCCc1ccncc1)CC3
AB50 (Rattus norvegicus [27]): 15 mg/kg
Ki [28]: 480 nM

Cl.Fc1ccc(-n2c3c(c4cc(F)ccc42)CN(CCc2ccccn2)CC3)cc1
Ki [29]: 3.6 nM
AB50 (Rattus norvegicus [30]): 6 mg/kg

Cl.Fc1ccc(-n2c3c(c4cc(F)ccc42)CN(CCc2ccc4ccccc4n2)CC3)cc1
Ki (D(2) dopamine receptor [31]): 1 nM
AB50 (Rattus norvegicus [7]): 40 mg/kg

Cl.Clc1ccc2[nH]c3c(c2c1)CN(CCCc1cccnc1)CC3
Ki (D(2) dopamine receptor [32]): 126 nM
AB50 (Rattus norvegicus [7]): >40 mg/kg
Ki [33]: 28 nM

Cl.Fc1ccc2[nH]c3c(c2c1)CN(CCc1ccncc1)CC3 [CARVOTROLINE HYDROCHLORIDE]
Ki [34]: 211 nM
AB50 (Rattus norvegicus [35]): 23 mg/kg

Cl.Fc1ccc2[nH]c3c(c2c1)CN(CCCc1cccnc1)CC3 [GEVOTROLINE HYDROCHLORIDE]
ED50 (Mus musculus [36]): 11 mg/kg
Ki (D(2) dopamine receptor [37]): 104 nM
AB50 (Rattus norvegicus [38]): 14 mg/kg
ED50 (Mus musculus [39]): 4 mg/kg
Ki [40]: 136 nM

Fc1ccc(-n2c3c(c4cc(F)ccc42)CN(CCCCc2ccncc2)CC3)cc1
Ki (D(2) dopamine receptor [41]): 7 nM

O=C(CCCN1CCC(O)(c2ccc(Cl)cc2)CC1)c1ccc(F)cc1 [HALOPERIDOL]
AB50 (Rattus norvegicus [7]): 0.2 mg/kg
ED50 (Mus musculus [42]): 0.1 mg/kg
ED50 (Mus musculus [43]): 0.1 mg/kg

c1ccc(CCN2CCc3[nH]c4ccccc4c3C2)nc1
inhibition [44]: 33%

— ChEMBL document CHEMBL1123617, “Antipsychotic activity of substituted gamma-carbolines” (J Med Chem, 1987)
